Tests used:
[1] = Cytotoxicity against human EKVX cells assessed as growth inhibition after 48 hrs by SRB assay; format: functional
[2] = Induction of microtubule depolymerization in rat A10 cells after 18 hrs by indirect immunofluorescence assay; format: cell-based
Summary of the method: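 A-10 cells were exposed to vehicle or compound for 18 h, fixed, and microtubules were visualized by indirect immunofluorescence. EC50 is the concentration causing about 50% microtubule loss, from at least three independent experiments.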

SK-MEL-5 = assay: Cytotoxicity against human SK-MEL-5 cells assessed as growth inhibition after 48 hrs by SRB assay; format: functional; conditions: SK-MEL-5, 48 h
UACC-62 = assay: Cytotoxicity against human UACC62 cells assessed as growth inhibition after 48 hrs by SRB assay; format: functional; conditions: UACC-62, 48 h
ACHN = assay: Cytotoxicity against human ACHN cells assessed as growth inhibition after 48 hrs by SRB assay; format: functional
A498 = assay: Cytotoxicity against human A498 cells assessed as growth inhibition after 48 hrs by SRB assay; format: functional; conditions: A498, 48 h
MOLT-4 = assay: Cytotoxicity against human MOLT4 cells assessed as growth inhibition after 48 hrs by SRB assay; format: functional; conditions: MOLT-4, 48 h
HT-29 = assay: Cytotoxicity against human HT-29 cells assessed as growth inhibition after 48 hrs by SRB assay; format: functional; conditions: HT-29, 48 h
Tubulin (Sus scrofa) = Tubulin (Sus scrofa) (UniProt P02554+P02550); assay: Displacement of [3H]-colchicine from pig brain tubulin at 1 uM after 10 mins by scintillation counting analysis relative to control
Chain of Tubulin (Sus scrofa) (P02550 whole entry, looked up): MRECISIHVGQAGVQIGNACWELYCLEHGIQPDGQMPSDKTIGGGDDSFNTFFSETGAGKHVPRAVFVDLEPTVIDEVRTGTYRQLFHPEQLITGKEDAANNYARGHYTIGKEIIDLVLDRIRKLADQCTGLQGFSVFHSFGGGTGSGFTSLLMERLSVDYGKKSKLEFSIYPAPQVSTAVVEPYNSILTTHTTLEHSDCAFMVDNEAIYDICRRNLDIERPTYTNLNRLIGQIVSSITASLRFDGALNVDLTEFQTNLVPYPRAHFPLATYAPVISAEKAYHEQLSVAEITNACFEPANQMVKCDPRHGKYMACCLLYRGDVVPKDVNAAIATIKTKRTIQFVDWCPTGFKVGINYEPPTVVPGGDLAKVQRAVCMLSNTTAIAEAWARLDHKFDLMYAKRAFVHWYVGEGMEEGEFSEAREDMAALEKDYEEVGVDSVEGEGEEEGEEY
Chain of Tubulin (Sus scrofa) (P02554 whole entry, looked up): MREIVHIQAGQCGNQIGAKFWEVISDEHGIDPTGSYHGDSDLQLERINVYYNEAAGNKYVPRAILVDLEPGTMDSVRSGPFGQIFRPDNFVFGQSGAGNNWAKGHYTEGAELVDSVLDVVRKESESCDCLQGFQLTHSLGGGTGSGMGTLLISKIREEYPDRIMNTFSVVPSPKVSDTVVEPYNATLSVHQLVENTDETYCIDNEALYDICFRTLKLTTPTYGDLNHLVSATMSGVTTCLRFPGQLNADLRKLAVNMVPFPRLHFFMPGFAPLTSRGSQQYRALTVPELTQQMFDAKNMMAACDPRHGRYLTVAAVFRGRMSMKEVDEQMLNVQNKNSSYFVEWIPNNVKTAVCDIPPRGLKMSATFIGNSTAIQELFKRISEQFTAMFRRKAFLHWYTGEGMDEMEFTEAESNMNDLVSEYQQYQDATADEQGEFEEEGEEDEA

OVCAR-8 = assay: Cytotoxicity against human OVCAR8 cells assessed as growth inhibition after 48 hrs by SRB assay; format: functional; conditions: OVCAR-8, 48 h
K562 = assay: Cytotoxicity against human K562 cells assessed as growth inhibition after 48 hrs by SRB assay; format: functional; conditions: K562, 48 h
SK-MEL-2 = assay: Cytotoxicity against human SK-MEL-2 cells assessed as growth inhibition after 48 hrs by SRB assay; format: functional; conditions: SK-MEL-2, 48 h
HCT-15 = assay: Cytotoxicity against human HCT15 cells assessed as growth inhibition after 48 hrs by SRB assay; format: functional; conditions: HCT-15, 48 h
COLO 205 = assay: Cytotoxicity against human COLO205 cells assessed as growth inhibition after 48 hrs by SRB assay; format: functional; conditions: COLO 205, 48 h
NCI-H226 = assay: Cytotoxicity against human NCI-H226 cells assessed as growth inhibition after 48 hrs by SRB assay; format: functional; conditions: NCI-H226, 48 h
TK-10 = assay: Cytotoxicity against human TK10 cells assessed as growth inhibition after 48 hrs by SRB assay; format: functional; conditions: TK-10, 48 h
[3] = Cytotoxicity against human NCI-ADR-RES cells assessed as growth inhibition after 48 hrs by SRB assay; format: functional
RPMI-8226 = assay: Cytotoxicity against human RPMI8226 cells assessed as growth inhibition after 48 hrs by SRB assay; format: functional; conditions: RPMI-8226, 48 h
HOP-92 = assay: Cytotoxicity against human HOP92 cells assessed as growth inhibition after 48 hrs by SRB assay; format: functional; conditions: HOP-92, 48 h
NCI-H322M = assay: Cytotoxicity against human NCI-H322M cells assessed as growth inhibition after 48 hrs by SRB assay; format: functional
SK-OV-3 = assay: Antiproliferative activity against human SKOV3 cells after 48 hrs by SRB assay; format: functional, cell-based; conditions: SK-OV-3, 48 h
Summary of the method: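 Isogenic pairs: parental SK-OV-3 alongside its Pgp-overexpressing subline MDR-M6-6, and parental HeLa alongside βIII-tubulin-transfected HeLa. Antiproliferative IC50 measured by sulforhodamine B assay, averaged from at least three independent experiments ± SD. Relative resistance is the transduced-line IC50 divided by the parental-line IC50.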

MCF7 = assay: Cytotoxicity against human MCF7 cells assessed as growth inhibition after 48 hrs by SRB assay; format: functional; conditions: MCF7, 48 h
NCI-H460 = assay: Cytotoxicity against human NCI-H460 cells assessed as growth inhibition after 48 hrs by SRB assay; format: functional; conditions: NCI-H460, 48 h
SF-295 = assay: Cytotoxicity against human SF295 cells assessed as growth inhibition after 48 hrs by SRB assay; format: functional; conditions: SF-295, 48 h
NCI-H23 = assay: Cytotoxicity against human NCI-H23 cells assessed as growth inhibition after 48 hrs by SRB assay; format: functional; conditions: NCI-H23, 48 h
LOX IMVI = assay: Cytotoxicity against human LOXIMVI cells assessed as growth inhibition after 48 hrs by SRB assay; format: functional
SNB-19 = assay: Cytotoxicity against human SNB19 cells assessed as growth inhibition after 48 hrs by SRB assay; format: functional; conditions: SNB-19, 48 h
SR = assay: Cytotoxicity against human SR cells assessed as growth inhibition after 48 hrs by SRB assay; format: functional
DU-145 = assay: Cytotoxicity against human DU145 cells assessed as growth inhibition after 48 hrs by SRB assay; format: functional; conditions: DU-145, 48 h
M14 = assay: Cytotoxicity against human M14 cells assessed as growth inhibition after 48 hrs by SRB assay; format: functional; conditions: M14, 48 h
MDA-MB-231 = assay: Cytotoxicity against human MDA-MB-231 cells assessed as growth inhibition after 48 hrs by SRB assay; format: functional; conditions: MDA-MB-231, 48 h
OVCAR-4 = assay: Cytotoxicity against human OVCAR4 cells assessed as growth inhibition after 48 hrs by SRB assay; format: functional; conditions: OVCAR-4, 48 h
OVCAR-3 = assay: Cytotoxicity against human OVCAR3 cells assessed as growth inhibition after 48 hrs by SRB assay; format: functional; conditions: OVCAR-3, 48 h
RXF 393 = assay: Cytotoxicity against human RXF393 cells assessed as growth inhibition after 48 hrs by SRB assay; format: functional; conditions: RXF 393, 48 h
MDA-MB-468 = assay: Cytotoxicity against human MDA-MB-468 cells assessed as growth inhibition after 48 hrs by SRB assay; format: functional; conditions: MDA-MB-468, 48 h
HOP-62 = assay: Cytotoxicity against human HOP62 cells assessed as growth inhibition after 48 hrs by SRB assay; format: functional; conditions: HOP-62, 48 h
HL-60(TB) = assay: Cytotoxicity against human HL-60(TB) cells assessed as growth inhibition after 48 hrs by SRB assay; format: functional; conditions: HL-60, 48 h
MDA-MB-435 = assay: Cytotoxicity against human MDA-MB-435 cells assessed as growth inhibition after 48 hrs by SRB assay; format: functional; conditions: MDA-MB-435, 48 h
SF-268 = assay: Cytotoxicity against human SF268 cells assessed as growth inhibition after 48 hrs by SRB assay; format: functional; conditions: SF-268, 48 h
PC-3 = assay: Cytotoxicity against human PC3 cells assessed as growth inhibition after 48 hrs by SRB assay; format: functional; conditions: PC-3, 48 h
SW-620 = assay: Cytotoxicity against human SW620 cells assessed as growth inhibition after 48 hrs by SRB assay; format: functional; conditions: SW-620, 48 h
786-0 = assay: Cytotoxicity against human 786-0 cells assessed as growth inhibition after 48 hrs by SRB assay; format: functional; conditions: 786-0, 48 h
SF-539 = assay: Cytotoxicity against human SF539 cells assessed as growth inhibition after 48 hrs by SRB assay; format: functional; conditions: SF-539, 48 h

With `COc1ccc(N(C)c2nc(C)nc3c2CCC3)cc1.Cl` the GI50 [1] was 0.0348 µM, the EC50 [2] was 0.0259 µM and the GI50 (SK-MEL-5) was under 0.01 µM. It also gave a GI50 (UACC-62) of under 0.01 µM, a GI50 (ACHN) of under 0.01 µM and a GI50 (A498) of under 0.01 µM. The GI50 (MOLT-4) was 0.0278 µM, the GI50 (HT-29) was under 0.01 µM and the inhibition (Tubulin (Sus scrofa)) was 70%. The GI50 (OVCAR-8) was 0.0218 µM, the GI50 (K562) was under 0.01 µM and the GI50 (SK-MEL-2) was 0.0119 µM. It also gave a GI50 (HCT-15) of under 0.01 µM, a GI50 (COLO 205) of under 0.01 µM and a GI50 (NCI-H226) of 0.0347 µM. It also gave a GI50 (TK-10) of 0.0427 µM, a GI50 [3] of under 0.01 µM and a GI50 (RPMI-8226) of 0.0143 µM. It also gave a GI50 (HOP-92) of 0.016 µM, a GI50 (NCI-H322M) of 0.0488 µM and an IC50 (SK-OV-3) of 0.0113 µM. For the same compound, the GI50 (MCF7) was under 0.01 µM, the GI50 (NCI-H460) was 0.0103 µM and the GI50 (SF-295) was under 0.01 µM. It also gave a GI50 (NCI-H23) of 0.0223 µM, a GI50 (LOX IMVI) of 0.0184 µM and a GI50 (SNB-19) of 0.017 µM. It also gave a GI50 (SR) of under 0.01 µM, a GI50 (DU-145) of 0.0196 µM and a GI50 (M14) of under 0.01 µM. The GI50 (MDA-MB-231) was 0.0259 µM, the GI50 (OVCAR-4) was 0.0229 µM and the GI50 (OVCAR-3) was under 0.01 µM. It also gave a GI50 (RXF 393) of under 0.01 µM, a GI50 (MDA-MB-468) of under 0.01 µM and a GI50 (HOP-62) of under 0.01 µM. For the same compound, the GI50 (HL-60(TB)) was under 0.01 µM, the GI50 (MDA-MB-435) was under 0.01 µM and the GI50 (SF-268) was 0.0139 µM. It also gave a GI50 (PC-3) of under 0.01 µM, a GI50 (SW-620) of under 0.01 µM and a GI50 (786-0) of 0.0178 µM. It also gave a GI50 (SF-539) of under 0.01 µM.
In the case of `COc1ccc(N(C)c2nc(C)nc3c2CC(C)C3)cc1.Cl` (racemic), the GI50 [1] is reported as 0.0196 µM, the EC50 [2] is reported as 0.056 µM and the GI50 (SK-MEL-5) is reported as under 0.01 µM. The GI50 (UACC-62) was under 0.01 µM, the GI50 (ACHN) was 0.0146 µM and the GI50 (A498) was under 0.01 µM. For the same compound, the GI50 (MOLT-4) was 0.0318 µM, the GI50 (HT-29) was 0.0118 µM and the inhibition (Tubulin (Sus scrofa)) was 60%. The GI50 (OVCAR-8) was 0.0328 µM, the GI50 (K562) was under 0.01 µM and the GI50 (SK-MEL-2) was 0.0331 µM. The GI50 (HCT-15) was under 0.01 µM, the GI50 (COLO 205) was 0.0183 µM and the GI50 (NCI-H226) was 0.0315 µM. For the same compound, the GI50 (TK-10) was 0.292 µM, the GI50 [3] was under 0.01 µM and the GI50 (RPMI-8226) was 0.0157 µM. It also gave a GI50 (HOP-92) of 0.0554 µM, a GI50 (NCI-H322M) of 0.059 µM and an IC50 (SK-OV-3) of 0.0386 µM. It also gave a GI50 (MCF7) of under 0.01 µM, a GI50 (NCI-H460) of 0.0234 µM and a GI50 (SF-295) of under 0.01 µM. It also gave a GI50 (NCI-H23) of 0.0164 µM, a GI50 (LOX IMVI) of 0.0227 µM and a GI50 (SNB-19) of 0.0369 µM. The GI50 (SR) was under 0.01 µM, the GI50 (DU-145) was 0.0214 µM and the GI50 (M14) was 0.0102 µM. The GI50 (MDA-MB-231) was 0.0246 µM, the GI50 (OVCAR-4) was 0.0268 µM and the GI50 (OVCAR-3) was under 0.01 µM. It also gave a GI50 (RXF 393) of under 0.01 µM, a GI50 (MDA-MB-468) of under 0.01 µM and a GI50 (HOP-62) of 0.0194 µM. The GI50 (HL-60(TB)) was under 0.01 µM, the GI50 (MDA-MB-435) was under 0.01 µM and the GI50 (SF-268) was 0.0152 µM. It also gave a GI50 (PC-3) of 0.0146 µM, a GI50 (SW-620) of under 0.01 µM and a GI50 (786-0) of 0.0348 µM. The GI50 (SF-539) was 0.0114 µM.

From ChEMBL document CHEMBL2424583, “Structure-activity relationship and in vitro and in vivo evaluation of the potent cytotoxic anti-microtubule agent N-(4-methoxyphenyl)-N,2,6-trimethyl-6,7-dihydro-5H-cyclopenta[d]pyrimidin-4-aminium chloride and its analogues as antitumor agents” (J Med Chem, 2013)
